Source: PubChem
ERAP1 inh = inhibitors of human ERAP1 aminopeptidase | recombinant ERAP1, Leu-AMC fluorescence, 60 min | Q9NZ08 | inhibition, % at 10.7 µM | 0.15% of 340,000 active;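 active = mean replicate inhibition of at least 30%, or all replicates individually reaching that 30% level; inactive = mean below 30% and not every replicate reaching it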;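 note: 0% = neutral control wells and 100% = L-leucinethiol positive control wells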
Target sequence (Q9NZ08 whole entry, looked up): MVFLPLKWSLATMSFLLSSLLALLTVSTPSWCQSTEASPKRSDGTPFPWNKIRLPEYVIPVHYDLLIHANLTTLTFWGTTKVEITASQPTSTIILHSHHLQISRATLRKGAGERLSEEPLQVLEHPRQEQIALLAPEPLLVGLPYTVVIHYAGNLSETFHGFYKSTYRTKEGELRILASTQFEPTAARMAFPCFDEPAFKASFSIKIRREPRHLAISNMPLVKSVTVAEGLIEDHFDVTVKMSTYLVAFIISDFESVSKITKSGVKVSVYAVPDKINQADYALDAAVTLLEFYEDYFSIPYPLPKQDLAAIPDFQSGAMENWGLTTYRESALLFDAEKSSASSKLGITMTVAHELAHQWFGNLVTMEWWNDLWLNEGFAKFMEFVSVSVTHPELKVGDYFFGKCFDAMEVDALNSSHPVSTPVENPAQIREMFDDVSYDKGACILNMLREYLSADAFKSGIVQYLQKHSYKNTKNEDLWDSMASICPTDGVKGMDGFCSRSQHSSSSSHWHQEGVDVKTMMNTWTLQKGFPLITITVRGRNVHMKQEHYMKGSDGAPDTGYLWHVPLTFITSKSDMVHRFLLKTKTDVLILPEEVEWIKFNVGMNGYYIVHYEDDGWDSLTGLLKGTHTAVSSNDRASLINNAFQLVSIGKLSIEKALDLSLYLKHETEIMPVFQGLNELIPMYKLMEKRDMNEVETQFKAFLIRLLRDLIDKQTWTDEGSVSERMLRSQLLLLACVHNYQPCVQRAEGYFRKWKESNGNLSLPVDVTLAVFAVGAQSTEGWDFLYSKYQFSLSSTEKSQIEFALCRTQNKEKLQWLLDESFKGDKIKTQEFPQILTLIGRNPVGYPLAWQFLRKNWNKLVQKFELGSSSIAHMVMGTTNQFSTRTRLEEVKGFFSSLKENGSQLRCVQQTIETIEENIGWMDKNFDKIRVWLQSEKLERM
Ecoli rRNA inh = inhibits bacterial ribosomal RNA function over humanized ribosomes; 1.6% of 350,000 active; E. coli WT GFP vs humanized-ribosome RFP mutants, fluorescence, 24 h; stronger effect = lower value; DMSO median 0, no signal -100; GFP signal change (wild-type ribosome), % (test concentration not listed);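 active = significant combined selectivity score with lowered wild-type GFP, culture density cut under 30%, mutant RFP and density less affected; inactive = any of these conditions unmet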
Env fusion inh = HIV envelope-mediated fusion inhibition; 1.1% of 360,000 active; inhibition, % at 12.3 µM; AID 651610; HeLa-JRFL Env/CEM21 cell fusion, luciferase;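 active = mean replicate inhibition score of at least 50 and every replicate individually at or above 50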;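 note: 0% = plate neutral controls and 100% = maraviroc near 300 nM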
FGF22 binding = FGF22 (human) thermal shift binding; Q9HCT0; recombinant FGF22 thermal shift, SYPRO orange fluorescence; percent of sucrose octasulfate shift, DMSO zero; activity (Tm shift, normalised), % at 9.99 µM; 1.5% of 340,000 active; AID 651658;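 active = mean Tm shift, scaled 0 neutral to 100 positive control, at about 1.3% or above, every replicate too, limit read from the data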
PGC1a acetyl inh = PGC1a acetylation modulation, inhibitor mode. AID 651687. inhibition, % at 15.6 µM. U2OS PGC1a acetylation, AlphaScreen anti-acetyl-lysine; with virally co-expressed GCN5 acetyltransferase. 0.17% of 350,000 active;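 active = every replicate shows inhibition of at least 40%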;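 note: 0% = neutral control wells and 100% = positive control wells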
Cneo AK release = Cryptococcus neoformans lysis via adenylate kinase release. C. neoformans lysis, adenylate kinase release luminescence, 4 h; normalised: neutral wells 0, clomiphene wells 100. lysis activity, % at 15 µM. 0.2% of 360,000 active. AID 651654;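 active = mean lysis activity across replicates of at least 80%, whatever share of replicates individually reach that level; inactive = mean lysis activity below 80%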
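Signal: Adenylate kinase release luminescence | Assay system: Log-phase Cryptococcus neoformans yeast cells | Input: Cells at 5 × 10^6 per mL | Buffer or medium: Fresh YPD growth medium | Compound: Single dose | Schedule: Static 4 h at 37 °C with compound, 1 h detection | Controls: Clomiphene | Read-out: Luminescence rise reflecting yeast cell lysis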
Active calls of the source: *; · = no result shown; [ ] = dose if it differs, or a comment. Rows were chosen to be rich in hits. Some 3.5% of all compounds tested hit in one or more screens of this group.

SMILES	ERAP1 inh	Ecoli rRNA inh	Env fusion inh	FGF22 binding	PGC1a acetyl inh	Cneo AK release
COc1cc([N+](=O)[O-])c(C)cc1NC(=O)c1ccc(OC)c(OC)c1	-3	10	-32	43*	-3	0
COc1ccc(-c2csc3ncnc(N4CCN(S(=O)(=O)c5ccc(C)cc5)CC4)c23)cc1	0	3	63*	0	·	·
CCc1nnc(NS(=O)(=O)c2ccc(NC(=O)/C=C/c3ccccc3Cl)cc2)s1	-2	-56	5	1.8*	·	·
COCC(=O)NC[C@H]1N[C@H](CO)[C@H]1c1ccc(C2=CCCC2)cc1	·	-1	·	·	6	97*
CC(=O)NCCOc1nc(N(C)C)nc(N2CCOCC2)n1	·	·	-17	·	12	-2
COc1ccc(CC(=O)O/N=C(\N)c2ccc(Br)cc2)cc1OC	-7	-17	4	0	-12	-1
O=C(c1ccc(Cl)cc1)N1CCc2ccccc21	1	-2	-24	0	·	1
O=C(CCCCCCCC(=O)c1ccccc1)c1ccccc1	-3	4	7	44*	·	7
COC(=O)c1cccc(N2C(=O)C3CC=CCC3C2=O)c1 (stereo unspecified)	·	·	-4	·	-6	-1
CCC(Sc1nncn1C)C(=O)Nc1cc(C)on1 (stereo unspecified)	-4	4	16	1	-22	·
CC(=O)/C(C#N)=C1\NC(=O)C(Cc2ccccc2C)S1 (stereo unspecified)	·	-30*	-17	0	7	2
COc1ccc(-c2cnc(SCC(=O)Nc3cc(C)on3)n2Cc2ccco2)cc1	6	-30	·	·	-3	1
Cc1ccc(N=c2c([N+](=O)[O-])nn(-c3ccc4c(c3)OCCO4)n2O)cc1F	-3	6	24	43*	·	·
C[C@H](CO)N1C[C@H](C)[C@H](CN(C)S(=O)(=O)c2ccc(F)cc2)Oc2cc(Br)ccc2S1(=O)=O	-1	-4	77*[16.7 µM]	0	-23	0
Cc1ccc(Cl)cc1NC(=S)N(Cc1ccccc1)Cc1cccnc1	-10	-26*	-7	0	1	·
CC1CCC(C(C)C)C(OC(=O)Cn2c(-c3ccc(F)cc3)[n+](C)c3ccccc32)C1 (stereo unspecified)	11	-47	65*	0	·	-1
CN(C)S(=O)(=O)c1cc(C(=O)NCc2ccccc2)c(Cl)cc1Cl	6	-2	7	43*	-17	-1
CC(C)(C)C(=O)OCc1cn(-c2ccccc2)nn1	·	·	-52	·	19	1
O=C(Nc1nnc(C2=COCCO2)o1)c1ccc(Cl)cc1	-2	-55	1	0	·	·
Cc1ccc(S(=O)(=O)N2CCN(C(=O)CSc3ccc(Cl)cc3)CC2)cc1	0	-7	19	0	2	-1
Cc1cc(NC(=O)CSc2nc(Cc3ccccc3)c(C)[nH]2)no1	0	1	2	0	-1	-4
O=C(CCCCCCC(=O)c1ccccc1)c1ccccc1	0	15	-8	43*	1	·
COC(=O)C1CCN(C(=O)CSc2nc3nc(C)cc(C)n3n2)CC1	-4	5	5	·	11	-2
CCCC(=O)NC(=S)Nc1cccc(-c2nc3ncccc3o2)c1	-2	9	20	43*	5	·
C(=N\N(Cc1ccccc1)c1ccccc1)/c1cccnc1	1	-52	1	0	·	·
SMILES	ERAP1 inh	Ecoli rRNA inh	Env fusion inh	FGF22 binding	PGC1a acetyl inh	Cneo AK release
COCC#Cc1ccc2c(c1)O[C@H](CN(C)S(C)(=O)=O)[C@H](C)CN([C@H](C)CO)S2(=O)=O	-1	-1	-31[16.7 µM]	0	3	-1
CC(C(=O)NCc1ccc2c(c1)OCO2)N(c1ccccc1)S(C)(=O)=O (stereo unspecified)	·	·	-70	·	-3	0
COCCNC(=O)C1CCCN(C(=O)c2cccnc2Oc2ccccc2)CC1 (stereo unspecified)	-1	9	6	0	2	-1
CCN(CC)CCN(C(=O)c1ccccc1OC)c1nc2ccc(F)cc2s1	2	-22*	18	0	·	·
O=C(C[C@@H]1C=C[C@@H](NC(=O)C2CCC2)[C@@H](CO)O1)NC1CCC1	-2	2	-12[16.7 µM]	0	-2	0
O=C(N1CCN(c2ccccc2)CC1)C1(S(=O)(=O)c2ccc(Cl)cc2)CC1	1	-6	20	0	-17	-2
CC(C)c1ccc2c(c1)C(N1CCN(C)CC1)Cc1cccnc1S2 (stereo unspecified)	2	-22*	0	0	·	·
C[C@H](CO)N1C[C@H](C)[C@H](CN(C)Cc2ccc(-c3ccccc3)cc2)Oc2c(NC(=O)c3ccncc3)cccc2C1=O	8	-6	·	0	3	111*
CC(=O)c1ccc(OCCCC(=O)OCC(=O)N2CCN(c3ccccc3)CC2)cc1	·	·	·	·	1	2
C[C@@H]1CN([C@@H](C)CO)C(=O)c2cc(NS(=O)(=O)c3cn(C)cn3)ccc2O[C@@H](C)CCCCO[C@H]1CN(C)C	13	·	17[16.7 µM]	0	10	98*
CCCC#Cc1ccc([C@@H]2[C@@H](CO)N3C(=O)CN(C(=O)c4ccccn4)C[C@H]23)cc1	-1	-5	·	·	-1	·
CCOc1ccc(CCNC(=O)CCC(=O)c2cccs2)cc1OCC	1	3	-25	0	·	2
O=C(C[C@H]1CC[C@H]2[C@@H](COC[C@@H](O)CN2S(=O)(=O)c2ccc(Oc3ccccc3)cc2)O1)NC1CCC1	2	1	·	0	-8	86*
CC(C)C(c1nnnn1Cc1ccco1)N1CCN(c2cccc(Cl)c2)CC1 (stereo unspecified)	·	·	44	·	-6	-12
O=C(NCc1cccnc1)c1c[nH]c2cc3c(cc2c1=O)OCCO3	·	·	75*	·	16	-8
CO[C@H]1CN(C)C(=O)c2cc(NC(=O)c3ccccc3F)ccc2OC[C@H](C)N(CC2CCOCC2)C[C@H]1C	-5	-1	13[16.7 µM]	·	13	98*
